From ChEMBL document CHEMBL4431336, “Ligand-based virtual screen for the discovery of novel M5 inhibitor chemotypes” (Bioorg Med Chem Lett, 2016)
Activity calls are given as the source filed them. The rule behind the calls is not given here.

Columns and labels:
[1] = target: T1, Muscarinic acetylcholine receptor M5 (Homo sapiens, UniProt P08912); test: Antagonist activity at human muscarinic M5 receptor assessed as inhibition of acetylcholine-induced calcium response; type: functional
T1 sequence (P08912 whole entry): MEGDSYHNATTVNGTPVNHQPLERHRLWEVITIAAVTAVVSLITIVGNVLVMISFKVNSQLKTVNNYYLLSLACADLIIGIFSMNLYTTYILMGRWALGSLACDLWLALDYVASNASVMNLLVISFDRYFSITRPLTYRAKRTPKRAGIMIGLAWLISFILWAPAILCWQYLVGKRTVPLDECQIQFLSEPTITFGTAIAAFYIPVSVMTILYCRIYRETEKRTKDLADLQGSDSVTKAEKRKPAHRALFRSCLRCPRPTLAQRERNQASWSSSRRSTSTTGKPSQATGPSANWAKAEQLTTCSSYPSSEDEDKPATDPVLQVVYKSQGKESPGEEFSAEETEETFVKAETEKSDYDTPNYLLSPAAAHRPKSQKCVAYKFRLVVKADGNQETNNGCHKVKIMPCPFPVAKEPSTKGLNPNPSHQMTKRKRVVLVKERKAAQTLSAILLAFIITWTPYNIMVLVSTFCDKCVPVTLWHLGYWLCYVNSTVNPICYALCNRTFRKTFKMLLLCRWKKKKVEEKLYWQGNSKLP
In short: (§1)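 Concentration–response curves (10-point) run in cells expressing human M1, M2, M3, M4 or M5 receptors, n=3. IC50 comes from the curves, with pIC50 also reported. The residual ACh response at 30 μM is given as % ACh min (mean±SEM).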

[2] = target: T2, Muscarinic acetylcholine receptor M5 (Homo sapiens) (UniProt P08912); test: Antagonist activity at human muscarinic M5 receptor assessed as inhibition of acetylcholine-induced calcium response at 10 uM; type: functional
T2 sequence (whole entry): T1 sequence (P08912 whole entry)
In short: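 Single-point functional assay in hM5 cells challenged with an EC80 of ACh, compound at 10 μM. Result is % inhibition, averaged from three determinations.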

[3] = target: T3, Muscarinic acetylcholine receptor M4 (Homo sapiens, UniProt P08173); test: Antagonist activity at human muscarinic M4 receptor assessed as inhibition of acetylcholine-induced calcium response; type: functional; in short: as §1
T3 sequence (P08173 whole entry): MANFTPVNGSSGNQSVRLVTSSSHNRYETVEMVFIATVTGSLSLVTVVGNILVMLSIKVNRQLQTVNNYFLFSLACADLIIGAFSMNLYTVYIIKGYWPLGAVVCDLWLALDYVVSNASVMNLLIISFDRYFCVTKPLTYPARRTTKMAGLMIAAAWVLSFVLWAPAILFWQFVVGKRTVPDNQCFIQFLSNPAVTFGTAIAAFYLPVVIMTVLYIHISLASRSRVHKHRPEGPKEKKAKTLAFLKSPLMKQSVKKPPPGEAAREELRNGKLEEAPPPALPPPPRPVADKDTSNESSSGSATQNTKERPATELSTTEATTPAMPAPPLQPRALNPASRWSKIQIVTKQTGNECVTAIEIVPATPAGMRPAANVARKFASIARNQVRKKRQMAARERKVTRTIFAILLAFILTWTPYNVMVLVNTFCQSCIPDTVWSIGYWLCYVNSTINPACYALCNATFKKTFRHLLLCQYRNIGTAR

[4] = target: T4, Muscarinic acetylcholine receptor M2 (Homo sapiens, UniProt P08172); test: Antagonist activity at human muscarinic M2 receptor assessed as inhibition of acetylcholine-induced calcium response; type: functional; in short: as §1
T4 sequence (P08172 whole entry): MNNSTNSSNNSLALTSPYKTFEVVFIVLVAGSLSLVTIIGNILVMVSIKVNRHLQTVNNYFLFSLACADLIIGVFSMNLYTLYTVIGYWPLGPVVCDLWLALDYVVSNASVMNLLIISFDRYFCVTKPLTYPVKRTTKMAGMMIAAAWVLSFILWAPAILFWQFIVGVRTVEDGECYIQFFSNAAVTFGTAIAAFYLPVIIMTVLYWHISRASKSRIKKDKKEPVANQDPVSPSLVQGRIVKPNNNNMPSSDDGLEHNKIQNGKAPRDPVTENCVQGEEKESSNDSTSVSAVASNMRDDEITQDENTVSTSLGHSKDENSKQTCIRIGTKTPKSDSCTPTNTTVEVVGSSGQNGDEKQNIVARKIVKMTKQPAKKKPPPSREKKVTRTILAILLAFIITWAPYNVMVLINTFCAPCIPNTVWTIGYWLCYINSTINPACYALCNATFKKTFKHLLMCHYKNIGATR

[5] = target: T5, Muscarinic acetylcholine receptor M1 (Homo sapiens, UniProt P11229); test: Antagonist activity at human muscarinic M1 receptor assessed as inhibition of acetylcholine-induced calcium response; type: functional; in short: as §1
T5 sequence (P11229 whole entry): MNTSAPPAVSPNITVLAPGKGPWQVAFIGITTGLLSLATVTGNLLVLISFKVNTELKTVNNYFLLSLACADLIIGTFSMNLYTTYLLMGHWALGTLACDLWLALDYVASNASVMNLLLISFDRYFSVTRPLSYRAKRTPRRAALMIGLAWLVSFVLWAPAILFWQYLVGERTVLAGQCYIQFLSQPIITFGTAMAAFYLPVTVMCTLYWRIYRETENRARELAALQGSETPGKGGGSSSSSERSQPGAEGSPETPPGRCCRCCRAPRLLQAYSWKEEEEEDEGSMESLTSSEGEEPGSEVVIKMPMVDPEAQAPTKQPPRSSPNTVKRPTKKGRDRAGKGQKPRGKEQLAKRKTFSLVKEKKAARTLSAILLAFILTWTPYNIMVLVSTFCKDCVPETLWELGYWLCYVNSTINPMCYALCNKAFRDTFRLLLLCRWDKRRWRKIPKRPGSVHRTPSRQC

[6] = target: T6, Muscarinic acetylcholine receptor M3 (Homo sapiens, UniProt P20309); test: Antagonist activity at human muscarinic M3 receptor assessed as inhibition of acetylcholine-induced calcium response; type: functional; in short: as §1
Target sequence in this assay (P20309 whole entry): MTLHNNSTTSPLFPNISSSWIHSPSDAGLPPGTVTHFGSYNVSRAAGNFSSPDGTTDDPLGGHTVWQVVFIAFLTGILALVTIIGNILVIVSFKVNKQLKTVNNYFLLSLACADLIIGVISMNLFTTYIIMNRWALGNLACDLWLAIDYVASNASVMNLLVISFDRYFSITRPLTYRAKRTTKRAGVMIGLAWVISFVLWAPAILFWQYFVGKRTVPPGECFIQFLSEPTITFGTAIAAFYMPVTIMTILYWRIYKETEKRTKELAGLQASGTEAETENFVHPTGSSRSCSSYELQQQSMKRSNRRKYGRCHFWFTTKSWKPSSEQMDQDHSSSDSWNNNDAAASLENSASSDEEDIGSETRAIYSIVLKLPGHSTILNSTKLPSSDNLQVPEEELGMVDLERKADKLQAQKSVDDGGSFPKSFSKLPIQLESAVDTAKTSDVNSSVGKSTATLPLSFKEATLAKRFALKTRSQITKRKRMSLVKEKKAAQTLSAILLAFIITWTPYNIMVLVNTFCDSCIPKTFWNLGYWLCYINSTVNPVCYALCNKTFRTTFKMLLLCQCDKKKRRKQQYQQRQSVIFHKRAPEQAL

[7] = target: T2, Muscarinic acetylcholine receptor M5 (Homo sapiens); test: Antagonist activity at human muscarinic M5 receptor assessed as inhibition of acetylcholine-induced calcium response at 30 uM; type: functional; in short: as §1
[8] = target: T7, Muscarinic acetylcholine receptor M1 (Homo sapiens) (UniProt P11229); test: Antagonist activity at human muscarinic M1 receptor assessed as minimum acetylcholine-induced calcium response at 30 uM; type: functional; set-up: scale not given: the % may be the effect or the level left; in short: as §1
T7 sequence (whole entry): T5 sequence (P11229 whole entry)

[9] = target: T2, Muscarinic acetylcholine receptor M5 (Homo sapiens); test: Antagonist activity at human muscarinic M5 receptor assessed as minimum acetylcholine-induced calcium response at 30 uM; type: functional; set-up: scale not given: the % may be the effect or the level left; in short: as §1
[10] = target: T8, Muscarinic acetylcholine receptor M2 (Homo sapiens) (UniProt P08172); test: Antagonist activity at human muscarinic M2 receptor assessed as minimum acetylcholine-induced calcium response at 30 uM; type: functional; set-up: scale not given: the % may be the effect or the level left; in short: as §1
T8 sequence (whole entry): T4 sequence (P08172 whole entry)

[11] = target: T2, Muscarinic acetylcholine receptor M5 (Homo sapiens); test: Antagonist activity at human muscarinic M5 receptor assessed as minimum acetylcholine-induced calcium response at 10 uM; type: functional; set-up: scale not given: the % may be the effect or the level left
[12] = target: T9, Muscarinic acetylcholine receptor M4 (Homo sapiens) (UniProt P08173); test: Antagonist activity at human muscarinic M4 receptor assessed as minimum acetylcholine-induced calcium response at 30 uM; type: functional; set-up: scale not given: the % may be the effect or the level left; in short: as §1
T9 sequence (whole entry): T3 sequence (P08173 whole entry)

[13] = target: T1, Muscarinic acetylcholine receptor M5; test: Displacement of [3H]NMS from human muscarinic M5 receptor
In short: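 Competition binding against [3H]-N-methylscopolamine in membranes prepared from cells expressing human M5, n=3.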

[14] = target: T6, Muscarinic acetylcholine receptor M3; test: Antagonist activity at human muscarinic M3 receptor assessed as minimum acetylcholine-induced calcium response at 30 uM; type: functional; set-up: scale not given: the % may be the effect or the level left; in short: as §1
Target sequence in this assay (P20309 whole entry, looked up): as the sequence (P20309 whole entry) above

SMILES | IC50 ([1]; read-out: IC50) [µM] | inhibition [2] | also measured
Cc1c(S(=O)(=O)N2CCC3(CC2)OCCS3)cnn1C | > 10 | 83% | –
O=S(=O)(c1cc(F)cc(F)c1)N1CCC2(CC1)OCCS2 | > 10 | 62% | –
Cc1nn(C)c(C)c1S(=O)(=O)N1CCC2(CC1)SCCS2 | > 10 | 86% | –
O=S(=O)(c1ccc(F)c(Cl)c1)N1CCC2(CC1)OCCS2 | > 10 | 83% | –
Cc1nn(C)c(C)c1S(=O)(=O)N1CCC2(CCCO2)CC1 | > 10 | 37% | –
Cn1cnc(S(=O)(=O)N2CCC3(CC2)OCCS3)c1 | – | inactive | –
Fc1cc(F)cc(-c2nnc(Cc3nc(-c4ccc5c(c4)OCO5)no3)o2)c1 | 5.16 | – | IC50 [3]: > 10 µM; IC50 [4]: 0.93 µM; Imax [2]: 70%; IC50 [5]: 2.8 µM
Cc1noc(C)c1S(=O)(=O)N1CCC2(CC1)OCCS2 | > 10 | 40% | –
CCN(C(=O)Cn1cc(-c2ccccc2)c(N2CCOCC2)n1)c1cccc(C)c1 | > 10 | – | inhibition [7]: 40%
Cc1nn(C)c(C)c1S(=O)(=O)N1CCC2(CC1)OCCS2 | 3.86 to 6.2 | – | IC50 [3]: > 10 µM; Activity [8]: 61%; IC50 ([1]; read-out: pIC50 (converted)): 0.661 µM; IC50 [4]: > 10 µM; Imax [2]: 50 to 88%; Activity [9]: 16%; Activity [10]: 37%; Activity [11]: 12.6%; IC50 [5]: > 10 µM; Activity [12]: 55%; Ki [13]: 2.7 µM; Activity [14]: 55%; IC50 [6]: > 10 µM

Continued, in another order:

IC50 ([1]; read-out: IC50) [µM] | inhibition [2] | SMILES | also measured
– | inactive | Cc1nn(C)cc1S(=O)(=O)N1CCC2(CC1)OCCS2 | –
0.246 | – | COc1ccc([C@@]23c4ccccc4C(=O)N2CCN3C(=O)c2cc(F)c(F)c(F)c2)cc1C | IC50 [3]: > 30 µM; IC50 [4]: > 30 µM; IC50 [5]: > 30 µM; IC50 [6]: > 30 µM
> 10 | 55% | O=S(=O)(c1cc(F)c(F)c(F)c1)N1CCC2(CC1)OCCS2 | –
> 10 | 27% | Cn1cc(S(=O)(=O)N2CCC3(CC2)OCCS3)cn1 | –
> 10 | – | Cc1noc(C)c1CCc1nnc2scc(-c3ccc(Cl)cc3)n12 | inhibition [7]: 40%
> 10 | 45% | Cc1nn(C)c(C)c1S(=O)(=O)N1CCC2(CC1)OCCO2 | –
